{"source": "ChEMBL document CHEMBL1148339", "about": "“Synthesis, structure-activity relationships, and drug resistance of beta-d-3'-fluoro-2',3'-unsaturated nucleosides as anti-HIV Agents” (J Med Chem, 2004)", "proteins": {"B1": {"name": "Adenosine deaminase (Bos taurus), P56658 (protein)", "chain": "MAQTPAFNKPKVELHVHLDGAIKPETILYYGRKRGIALPADTPEELQNIIGMDKPLSLPEFLAKFDYYMPAIAGCREAVKRIAYEFVEMKAKDGVVYVEVRYSPHLLANSKVEPIPWNQAEGDLTPDEVVSLVNQGLQEGERDFGVKVRSILCCMRHQPSWSSEVVELCKKYREQTVVAIDLAGDETIEGSSLFPGHVKAYAEAVKSGVHRTVHAGEVGSANVVKEAVDTLKTERLGHGYHTLEDATLYNRLRQENMHFEVCPWSSYLTGAWKPDTEHPVVRFKNDQVNYSLNTDDPLIFKSTLDTDYQMTKNEMGFTEEEFKRLNINAAKSSFLPEDEKKELLDLLYKAYGMPSPASAEQCL"}}, "substrate": "Nc1ncnc2c1ncn2[C@H]1C=C[C@@H](CO)O1", "assay": "Menten constant against adenosine deaminase (ADA)", "procedure,_shortened": "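Deamination by calf intestinal mucosa adenosine deaminase (0.15 units, MW 33 000, in 2 mL) in phosphate buffer pH 7.4 at 25 °C, substrate 15–100 μM, monitored by UV at 265 nm. Initial rates from graphical fitting of concentration vs time; Vmax and KM from Lineweaver–Burk plot, kcat calculated from enzyme amount.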"}
{"protein": "B1", "values": [{"measurement": "Km", "value": 30, "unit": "µM"}]}
